Data taken from ChEMBL document CHEMBL4020774, “Anti-influenza activity of monoterpene-containing substituted coumarins” (Bioorg Med Chem Lett, 2017).
Calls of active or inactive are those of the source. The calls are words filed in the database; no cut-off is given here.

Columns and labels:
[1] = Selectivity index, ratio of CC50 for MDCK cells to IC50 for Influenza A virus (A/California/07/09(H1N1)) pdm09 infected in MDCK cells; format: toxicity, cell-based; conditions: dog; read-out: Ratio CC50/IC50
[2] = Antiviral activity against Influenza A virus (A/California/07/09(H1N1)) pdm09 infected in MDCK cells pretreated for 1 hr followed by viral infection incubated for 24 hrs measured after 48 hrs by hemagglutination test; format: functional, cell-based, Influenza A virus (A/California/07/2009(H1N1))
How it was run: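 MDCK cells preincubated with compound for 1 h at 36°C, each concentration in triplicate, then infected (moi 0.01) for 24 h at 36°C, 5% CO2. Supernatant virus titer was read by hemagglutination after 48 h culture in MDCK cells at 36°C.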

[3] = Cytotoxicity against MDCK cells after 48 hrs by MTT assay; format: cell-based, Canis lupus familiaris; conditions: dog
How it was run: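 Uninfected MDCK cells were exposed to three-fold compound dilutions in MEM for 48 h at 36°C, 5% CO2, then washed with PBS. MTT ([…] in PBS) was added for 1 h, and formazan was dissolved in DMSO.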

[4] = system: Influenza A virus; assay: Antiviral activity against Influenza A virus (A/Puerto Rico/8/34(H1N1)) infected in MDCK cells at 500 uM after 4 to 8 hrs post infection by MTT assay; format: functional, cell-based; conditions: A/Puerto Rico/8/1934(H1N1)
How it was run: (§1)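 Time-of-addition assay in MDCK cells. Virus was adsorbed at m.o.i. 10 for 1 h at 4°C, unbound virions were washed off with MEM, and cells were incubated for 8 h at 36°C, 5% CO2 (start = 0 h). Compound at 500 µM final in MEM was present during set windows between −2 and 8 hpi, then washed out. Titer after 8 h was read as TCID50 by MTT assay.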

[5] = system: Influenza A virus; assay: Antiviral activity against Influenza A virus (A/Puerto Rico/8/34(H1N1)) infected in MDCK cells at 500 uM at 1 to 2 hrs post infection by MTT assay; format: functional, cell-based; conditions: A/Puerto Rico/8/1934(H1N1); how it was run: as §1

For `CC1(C)[C@H]2CC=C(COc3ccc4c5c(c(=O)oc4c3)CCCC5)[C@@H]1C2`, the selectivity ratio [1] was 13, the IC50 [2] was 64 µM and the CC50 at 48 h [3] was 857 µM.
`Cc1cc(=O)oc2cc(OCC3=CC[C@@H]4C[C@H]3C4(C)C)ccc12` showed a selectivity ratio [1] of 13, an IC50 [2] of 10 µM and a CC50 at 48 h [3] of 130 µM.
Compound `CC1(C)[C@H]2CC=C(CCOc3ccc4ccc(=O)oc4c3)[C@@H]1C2` has a selectivity ratio [1] of 20, an IC50 [2] of 0.5 µM and a CC50 at 48 h [3] of 10 µM.
In the case of `COc1cccc(COc2ccc3ccc(=O)oc3c2)c1`, the IC50 [2] is reported as over 1170 µM and the CC50 at 48 h [3] is reported as over 1170 µM.
For `CC1(C)[C@@H]2CC=C(COc3ccc4ccc(=O)oc4c3)[C@H]1C2`, the selectivity ratio [1] was 1, the IC50 [2] was over 10 µM and the CC50 at 48 h [3] was 7 µM.
Work on `CC(N)C12CC3CC(CC(C3)C1)C2` (stereo unspecified) [RIMANTADINE] yielded a selectivity ratio [1] of 9, an IC50 [2] of 41 µM and a CC50 at 48 h [3] of 363 µM.
`CC(C)=CCC/C(C)=C/COc1ccc2c3c(c(=O)oc2c1)CCCC3` showed a selectivity ratio [1] of 1, an IC50 [2] of over 85 µM and a CC50 at 48 h [3] of 100 µM.
`CC(C)=CCC/C(C)=C/COc1ccc2c(C)cc(=O)oc2c1` gave a selectivity ratio [1] of under 3, an IC50 [2] of over 10 µM and a CC50 at 48 h [3] of 28 µM.
Compound `CC(C)=CCC/C(C)=C/COc1ccc2ccc(=O)oc2c1` has a selectivity ratio [1] of 1, an IC50 [2] of 7 µM and a CC50 at 48 h [3] of 7 µM.
In the case of `CC1(C)[C@@H]2CC=C(COc3ccc4c5c(c(=O)oc4c3)CCC5)[C@H]1C2`, the selectivity ratio [1] is reported as 4, the IC50 [2] is reported as 33 µM and the CC50 at 48 h [3] is reported as 133 µM.
In the case of `CC1(C)[C@@H]2CC=C(COc3ccc4c5c(c(=O)oc4c3)CCCC5)[C@H]1C2`, the selectivity ratio [1] is reported as 3, the IC50 [2] is reported as 149 µM and the CC50 at 48 h [3] is reported as 415 µM.
For `Cc1cc(=O)oc2cc(OCC3=CC[C@H]4C[C@@H]3C4(C)C)ccc12`, the selectivity ratio [1] was 9, the IC50 [2] was 4 µM and the CC50 at 48 h [3] was 30 µM.
Work on `CC1(C)[C@H]2CC=C(COc3ccc4ccc(=O)oc4c3)[C@@H]1C2` yielded a selectivity ratio [1] of under 3, an IC50 [2] of over 101 µM and a CC50 at 48 h [3] of 310 µM.
`COc1cccc(COc2ccc3c4c(c(=O)oc3c2)CCCC4)c1` showed an IC50 [2] of over 982 µM and a CC50 at 48 h [3] of over 982 µM.
Work on `CC(C)=CCC/C(C)=C/COc1ccc2c3c(c(=O)oc2c1)CCC3` yielded an IC50 [2] of over 888 µM and a CC50 at 48 h [3] of over 888 µM.
Compound `CC1(C)[C@H]2CC=C(CCOc3ccc4c5c(c(=O)oc4c3)CCC5)[C@@H]1C2` has a selectivity ratio [1] of 41, an IC50 [2] of 21 µM and a CC50 at 48 h [3] of over 857 µM.
In the case of `CC1(C)[C@H]2CC=C(COc3ccc4c5c(c(=O)oc4c3)CCC5)[C@@H]1C2`, the selectivity ratio [1] is reported as 28, the Activity [4] is reported as “inactive” and the IC50 [2] is reported as 36 µM. The Activity [5] was “Active” and the CC50 at 48 h [3] was 982 µM.
`CC1(C)[C@H]2CC=C(CCOc3ccc4c5c(c(=O)oc4c3)CCCC5)[C@@H]1C2` showed a selectivity ratio [1] of 6, an IC50 [2] of 3 µM and a CC50 at 48 h [3] of 18 µM.
`COc1cccc(COc2ccc3c(C)cc(=O)oc3c2)c1` showed a selectivity ratio [1] of over 1, an IC50 [2] of 1010 µM and a CC50 at 48 h [3] of over 1120 µM.
